# The source made the active and inactive calls.
# Key:
# [1] = biological target: Cholinesterase (Homo sapiens) (UniProt P06276); experiment: Inhibition of human BchE using butyrylthiocholine as substrate by spectrophotometric multiwell plate assay
# [2] = Inhibition of human intestinal CE-mediated O-nitrophenyl acetate hydrolysis by spectrophotometry
# Summary of the method: (§1)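 Enzyme activity read spectrophotometrically as release of o-nitrophenol from o-nitrophenyl acetate across increasing inhibitor concentrations. Inhibitors were freshly dissolved in DMSO, typically as 10mM stocks. Fractional inhibition was plotted against inhibitor concentration and fitted to a partial-inhibition equation including Ks, α and β. Inhibition mode was chosen by Akaike's information criteria, and Ki was taken from the best-fit model.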
# [3] = biological target: Acetylcholinesterase (Homo sapiens) (UniProt P22303); experiment: Inhibition of human AchE using acetylthiocholine as substrate by spectrophotometric multiwell plate assay
# Acetylcholinesterase (Homo sapiens), sequence (P22303 whole entry): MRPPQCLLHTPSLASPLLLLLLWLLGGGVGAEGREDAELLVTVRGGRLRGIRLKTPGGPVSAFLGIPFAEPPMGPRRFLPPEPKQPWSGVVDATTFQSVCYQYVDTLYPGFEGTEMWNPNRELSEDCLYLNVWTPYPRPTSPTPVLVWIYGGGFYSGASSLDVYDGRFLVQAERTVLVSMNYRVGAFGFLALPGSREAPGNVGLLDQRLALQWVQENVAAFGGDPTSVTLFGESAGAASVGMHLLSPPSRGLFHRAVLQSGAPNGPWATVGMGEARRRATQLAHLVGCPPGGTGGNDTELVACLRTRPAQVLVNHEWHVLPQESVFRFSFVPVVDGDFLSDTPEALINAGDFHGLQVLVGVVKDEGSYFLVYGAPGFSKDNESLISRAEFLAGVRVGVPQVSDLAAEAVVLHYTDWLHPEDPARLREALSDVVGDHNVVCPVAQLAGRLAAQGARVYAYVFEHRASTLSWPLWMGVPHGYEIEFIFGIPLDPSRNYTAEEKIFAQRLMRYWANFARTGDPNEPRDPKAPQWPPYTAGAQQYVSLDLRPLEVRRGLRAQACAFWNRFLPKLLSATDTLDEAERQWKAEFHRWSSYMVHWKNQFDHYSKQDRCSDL
# Liver carboxylesterase 1 = biological target: T1, Liver carboxylesterase 1 (Homo sapiens, UniProt P23141); experiment: Inhibition of human liver CE1-mediated O-nitrophenyl acetate hydrolysis by spectrophotometry; summary of the method: as §1
# T1 sequence (P23141 whole entry): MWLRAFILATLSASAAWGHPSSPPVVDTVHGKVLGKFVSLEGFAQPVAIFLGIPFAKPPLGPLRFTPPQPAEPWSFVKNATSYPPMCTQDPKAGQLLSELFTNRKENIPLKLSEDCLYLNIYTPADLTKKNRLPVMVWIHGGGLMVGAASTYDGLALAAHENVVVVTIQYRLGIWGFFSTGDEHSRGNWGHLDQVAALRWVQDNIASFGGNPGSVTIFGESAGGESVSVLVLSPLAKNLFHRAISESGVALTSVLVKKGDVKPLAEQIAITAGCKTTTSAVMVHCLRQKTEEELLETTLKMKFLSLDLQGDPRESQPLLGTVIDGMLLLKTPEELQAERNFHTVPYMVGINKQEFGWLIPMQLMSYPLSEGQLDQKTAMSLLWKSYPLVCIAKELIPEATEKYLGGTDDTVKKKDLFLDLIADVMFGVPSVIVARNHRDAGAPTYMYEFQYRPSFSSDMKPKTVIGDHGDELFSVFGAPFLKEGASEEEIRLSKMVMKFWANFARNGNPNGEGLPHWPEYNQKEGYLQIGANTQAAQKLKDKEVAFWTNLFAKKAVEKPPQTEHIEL
# [4] = Inhibition of human intestinal CE-mediated irinotecan hydrolysis
# Summary of the method: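 Human intestinal CE (25 U per reaction; 1 U converts 1 nmole o-nitrophenyl acetate/min) with 20µM CPT-11 in 50mM Hepes pH7.4, inhibitor 1nM to 100µM. Incubated 37°C for 5 min, stopped with cold acidified methanol, centrifuged. SN-38 measured by reverse phase HPLC. Fractional inhibition fitted to partial inhibition equation, model chosen by Akaike's criteria, Ki from best fit.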
# Cholinesterase (Homo sapiens), sequence (P06276 whole entry): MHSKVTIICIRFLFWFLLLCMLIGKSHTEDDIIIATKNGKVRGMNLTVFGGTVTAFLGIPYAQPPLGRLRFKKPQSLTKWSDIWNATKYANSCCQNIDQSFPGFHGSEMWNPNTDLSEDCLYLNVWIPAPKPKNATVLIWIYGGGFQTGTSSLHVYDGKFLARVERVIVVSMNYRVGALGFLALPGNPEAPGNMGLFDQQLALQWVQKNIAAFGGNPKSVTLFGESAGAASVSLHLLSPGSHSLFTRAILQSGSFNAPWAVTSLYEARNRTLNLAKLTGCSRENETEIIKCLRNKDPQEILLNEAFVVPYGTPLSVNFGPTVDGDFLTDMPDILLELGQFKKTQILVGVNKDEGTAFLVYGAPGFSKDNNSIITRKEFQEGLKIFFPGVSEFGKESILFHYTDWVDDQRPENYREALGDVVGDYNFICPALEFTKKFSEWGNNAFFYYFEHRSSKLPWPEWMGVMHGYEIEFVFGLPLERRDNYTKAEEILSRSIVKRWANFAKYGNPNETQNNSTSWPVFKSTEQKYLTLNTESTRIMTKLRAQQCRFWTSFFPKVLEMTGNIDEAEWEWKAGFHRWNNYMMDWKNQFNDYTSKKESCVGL
SMILES,Activity [1],Ki [2] [nM],Activity [3],Ki (Liver carboxylesterase 1) [nM],Ki [4] [nM]
O=S(=O)(Nc1c(F)c(F)c(NS(=O)(=O)c2ccc(F)cc2)c(F)c1F)c1ccc(F)cc1,inactive,314,inactive,> 100000,–
O=S(=O)(Nc1ccc(NS(=O)(=O)c2ccccc2)c(Cl)c1)c1ccccc1,inactive,696,inactive,> 100000,–
Cc1ccc(S(=O)(=O)Nc2ccc(NS(=O)(=O)c3ccc(F)cc3)cc2)cc1,inactive,281,inactive,> 100000,–
O=S(=O)(Nc1cc(Br)c(NS(=O)(=O)c2ccc(Cl)cc2)cc1Br)c1ccc(Cl)cc1,inactive,> 100000,inactive,> 100000,–
Cc1ccc(S(=O)(=O)Nc2ccc(NS(=O)(=O)c3ccc(F)c(F)c3)cc2)cc1,inactive,194,inactive,> 100000,–
O=S(=O)(Nc1ccc(NS(=O)(=O)c2ccc(F)c(F)c2)cc1)c1ccc(F)c(F)c1,inactive,160,inactive,> 100000,–
Cc1ccc(S(=O)(=O)Nc2ccc(NS(=O)(=O)c3cc(F)ccc3F)cc2)cc1,inactive,467,inactive,> 100000,–
O=S(=O)(Nc1ccc(NS(=O)(=O)c2cccc(Cl)c2Cl)cc1)c1cccc(Cl)c1Cl,inactive,268,inactive,> 100000,–
COc1ccc(S(=O)(=O)Nc2ccc(NS(=O)(=O)c3ccc(F)cc3)cc2)cc1,inactive,568,inactive,> 100000,–
O=S(=O)(Nc1ccc(Oc2ccccc2)cc1)c1ccc(Br)cc1,inactive,165,inactive,–,> 100000
Cc1c(C)c(NS(=O)(=O)c2ccc(Cl)cc2)c(C)c(C)c1NS(=O)(=O)c1ccc(Cl)cc1,inactive,2010,inactive,> 100000,–
O=S(=O)(Nc1cc(Cl)c(NS(=O)(=O)c2ccc(Cl)cc2)cc1Cl)c1ccc(Cl)cc1,inactive,455,inactive,> 100000,–
CCOc1ccc(NS(=O)(=O)c2ccc(Cl)cc2)cc1,inactive,1310,inactive,–,3220
O=S(=O)(Nc1ccc(NS(=O)(=O)c2cc(F)cc(F)c2)cc1)c1cc(F)cc(F)c1,inactive,246,inactive,> 100000,–
O=S(=O)(Nc1ccc(NS(=O)(=O)c2cc(Cl)cc(Cl)c2)cc1)c1cc(Cl)cc(Cl)c1,inactive,385,inactive,> 100000,–
O=S(=O)(Nc1c(F)c(F)c(NS(=O)(=O)c2ccc(Cl)cc2)c(F)c1F)c1ccc(Cl)cc1,inactive,41.5,inactive,–,110
O=C(O)c1ccc(S(=O)(=O)Nc2ccc(NS(=O)(=O)c3ccc(F)cc3)cc2)cc1,inactive,> 100000,inactive,> 100000,–
O=S(=O)(Nc1cc(Br)c(NS(=O)(=O)c2ccccc2)cc1Br)c1ccccc1,inactive,> 100000,inactive,> 100000,–
Cc1c(C)c(NS(=O)(=O)c2cccc(Br)c2)c(C)c(C)c1NS(=O)(=O)c1cccc(Br)c1,inactive,1570,inactive,> 100000,–

SMILES,Activity [1],Ki [2] [nM],Activity [3],Ki (Liver carboxylesterase 1) [nM],Ki [4] [nM]
O=S(=O)(Nc1ccc(NS(=O)(=O)c2ccc(Cl)cc2)c2ccccc12)c1ccc(Cl)cc1,inactive,194,inactive,–,> 100000
Cc1c(C)c(NS(=O)(=O)c2cccc(Cl)c2)c(C)c(C)c1NS(=O)(=O)c1cccc(Cl)c1,inactive,2060,inactive,> 100000,–
Cc1ccc(C)c(S(=O)(=O)Nc2ccc(NS(=O)(=O)c3ccc(F)cc3)cc2)c1,inactive,240,inactive,> 100000,–
O=S(=O)(Nc1ccc(NS(=O)(=O)c2cc(Cl)c(Cl)cc2Cl)cc1)c1cc(Cl)c(Cl)cc1Cl,inactive,> 100000,inactive,> 100000,–
Cc1cc(NS(=O)(=O)c2ccccc2)ccc1NS(=O)(=O)c1ccccc1,inactive,365,inactive,–,238
O=S(=O)(Nc1ccc(NS(=O)(=O)c2ccc(Cl)c(Cl)c2)cc1)c1ccc(Cl)c(Cl)c1,inactive,91.5,inactive,> 100000,–
Cc1ccc(S(=O)(=O)Nc2ccc(NS(=O)(=O)c3ccc(Cl)cc3)cc2)cc1,inactive,161,inactive,> 100000,–
Cc1ccc(S(=O)(=O)Nc2ccc(NS(=O)(=O)c3ccc(F)cc3F)cc2)cc1,inactive,385,inactive,> 100000,–
O=S(=O)(Nc1ccc(NS(=O)(=O)c2ccc(Cl)cc2)cc1)c1ccc(Cl)cc1,inactive,–,inactive,–,141
O=S(=O)(Nc1ccc(NS(=O)(=O)c2ccc(F)c(F)c2)cc1)c1ccccc1,inactive,488,inactive,> 100000,–
CS(=O)(=O)Nc1ccc(SSc2ccc(NS(C)(=O)=O)cc2)cc1,inactive,767,inactive,–,> 100000
Cc1ccc(C(=O)O)cc1S(=O)(=O)Nc1ccc(NS(=O)(=O)c2ccc(F)cc2)cc1,inactive,693,inactive,> 100000,–
O=S(=O)(Nc1ccc(NS(=O)(=O)c2ccccc2F)cc1)c1ccccc1F,inactive,1450,inactive,> 100000,–
O=S(=O)(Nc1ccc(NS(=O)(=O)c2ccc3ccccc3c2)cc1)c1ccc2ccccc2c1,inactive,1580,inactive,> 100000,–
CNC(=O)c1ccc(S(=O)(=O)Nc2ccc(NS(=O)(=O)c3ccc(F)cc3)cc2)cc1,inactive,> 100000,inactive,> 100000,–
Cc1c(C)c(NS(=O)(=O)c2ccc(Cl)c(Cl)c2)c(C)c(C)c1NS(=O)(=O)c1ccc(Cl)c(Cl)c1,inactive,344,inactive,> 100000,–
O=S(=O)(Nc1ccc(NS(=O)(=O)c2cc(Cl)ccc2Cl)cc1)c1cc(Cl)ccc1Cl,inactive,119,inactive,> 100000,–
O=S(=O)(Nc1ccc(NS(=O)(=O)c2ccc(Cl)cc2)cc1)c1ccc(F)cc1,inactive,200,inactive,> 100000,–

# — ChEMBL document CHEMBL1137015, “Improved, selective, human intestinal carboxylesterase inhibitors designed to modulate 7-ethyl-10-[4-(1-piperidino)-1-piperidino]carbonyloxycamptothecin (Irinotecan; CPT-11) toxicity” (J Med Chem, 2009)
